Measurements: ChEMBL document CHEMBL1125248, “Synthesis and anticancer activity of various 3'-deoxy pyrimidine nucleoside analogues and crystal structure of 1-(3-deoxy-beta-D-threo-pentofuranosyl)cytosine” (1991)

Key:
Format in all cases: functional
[1] = tested on: CCRF-CEM; assay: Inhibit the replication of CCRF-CEM cell line in vitro.; settings: Homo sapiens, read-out: ED50 (the source's name)
Method in brief: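 Human CCRF-CEM lymphoblastic leukemia cells held in suspension in RPMI medium with 10% horse serum, 37 °C, humidified 5% CO2. Test agent at various concentrations added to exponential-phase cultures (2 × 10⁴ cells/mL). Cell numbers compared with untreated cultures at 24, 48 and 72 h. 50% replication-inhibiting concentration read from dose-response curves, at least two independent experiments.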

[2] = tested on: P388; assay: Effective dose to inhibit the replication of P388 cell line in vitro.; settings: Mus musculus, read-out: ED50 (the source's name)
Method in brief: (§1)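 Murine L1210, P388 and S-180 cells grown as suspension cultures in Fischer's medium with 10% horse serum at 37 °C under 5% CO2. Various concentrations added to exponentially growing cells at 2 × 10⁴ cells/mL. Cells counted against drug-free controls after 24, 48 and 72 h. ED50 (50% inhibition of replication) estimated from dose-response curves of at least two independent experiments.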

[3] = tested on: L1210; assay: Effective dose to inhibit the replication of L1210 cell line in vitro.; settings: Mus musculus, read-out: ED50 (the source's name); method in brief: as §1
[4] = tested on: CCRF S-180; assay: Effective dose to inhibit the replication of S180 cell line in vitro.; settings: Mus musculus, read-out: ED50 (the source's name); method in brief: as §1

Row | SMILES | EC50 [1] | EC50 [2] | EC50 [3] | EC50 [4]
1 | CC(=O)O[C@H]1C[C@@H](CO)O[C@H]1n1ccc(N)nc1=O | 3 µM | 2 µM | 5 µM | 20 µM
2 | Nc1ccn([C@@H]2O[C@H](CO)[C@@H](O)[C@@H]2O)c(=O)n1 [CYTARABINE] | 0.005 µM | 0.02 µM | 0.05 µM | 0.2 µM
3 | CC(=O)OC[C@@H]1C[C@H](OC(C)=O)[C@H](n2ccc(N)nc2=O)O1 | 1 µM | 10 µM | 20 µM | 30 µM
4 | CC(=O)Nc1ccn([C@@H]2O[C@H](CO)C[C@@H]2OC(C)=O)c(=O)n1 | > 100 µM | > 100 µM | > 100 µM | > 100 µM
5 | O=c1[nH]c(=O)n([C@@H]2O[C@H](CO)C[C@H]2O)cc1Br | > 100 µM | > 100 µM | > 100 µM | > 100 µM
6 | O=c1ccn([C@@H]2O[C@H](CO)C[C@@H]2O)c(=O)[nH]1 | > 100 µM | > 100 µM | > 100 µM | > 100 µM
7 | Nc1ccn([C@@H]2O[C@H](CO)C[C@@H]2O)c(=O)n1 | 2 µM | 5 µM | 10 µM | 34 µM
8 | Nc1ccn([C@@H]2O[C@H](CO)C[C@H]2O)c(=O)n1 | 25 µM | 2.5 µM | 5 µM | 15 µM
9 | Nc1nc(=O)n([C@@H]2O[C@H](CO)C[C@H]2O)cc1I | > 100 µM | > 100 µM | > 100 µM | > 100 µM
10 | O=c1[nH]c(=O)n([C@@H]2O[C@H](CO)C[C@@H]2O)cc1I | > 100 µM | > 100 µM | > 100 µM | > 100 µM
11 | Nc1nc(=O)n([C@@H]2O[C@H](CO)C[C@H]2O)cc1Br | > 100 µM | > 100 µM | > 100 µM | > 100 µM
12 | CC(=O)Nc1ccn([C@@H]2O[C@H](COC(C)=O)C[C@@H]2OC(C)=O)c(=O)n1 | 23 µM | > 100 µM | > 100 µM | > 100 µM
13 | O=c1[nH]c(=O)n([C@@H]2O[C@H](CO)C[C@@H]2O)cc1Cl | > 100 µM | > 100 µM | > 100 µM | > 100 µM
14 | CC(=O)OC[C@@H]1C[C@H](O)[C@H](n2ccc(N)nc2=O)O1 | 0.4 µM | 3 µM | 3 µM | 13 µM
15 | O=c1[nH]c(=O)n([C@@H]2O[C@H](CO)C[C@@H]2O)cc1Br | > 100 µM | > 100 µM | > 100 µM | > 100 µM
16 | O=c1ccn([C@@H]2O[C@H](CO)C[C@H]2O)c(=O)[nH]1 | > 100 µM | 25 µM | 50 µM | > 100 µM
